This is a sample that favours compounds with a hit; in the whole collection about 3.1% have one here.
KCNK3 block: human KCNK3 channel inhibitors, primary screen, CHO cells, FluxOR thallium flux, B-score. FluxOR fluorescence; active compounds read low. actives 0.84% (n = 340,000). B-score at 10 µM. AID 602410, 2012;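 active means B-score under library mean minus 4 SD, starting fluorescence ratio at most library mean plus 5 SD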;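 further: more negative B-score means stronger inhibition of thallium flux through KCNK3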
KCNK9 inh: KCNK9 potassium channel inhibitors, primary screen, HEK293 cells, thallium flux | FluxOR thallium flux fluorescence; active compounds read low | B-score at 10 µM | AID 488922, 2010 | actives 1.2% (n = 310,000) | Potassium channel subfamily K member 9 (Homo sapiens), Q9NPC2;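 active means ratio B-score over 3 SD below the library mean, with starting fluorescence within 5 SD of its mean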;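 further: negative B-score means less thallium flux so channel inhibition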
hERG protect: hERG rescue from dofetilide block, primary screen, cell-based, CHO-hERG, FluxOR thallium flux, dofetilide IC70; AID 1511, 2009; dofetilide IC70 present; activation (rescue from dofetilide block), less the hit threshold, % at 10 µM; Voltage-gated inwardly rectifying potassium channel KCNH2 (Homo sapiens), Q12809; actives 0.51% (n = 310,000);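 active means activation above the mean of controls blocked by dofetilide plus 5 SD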;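 further: thallium influx through hERG after potassium depolarization seen as dye fluorescence rise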
KCNQ1 pot: potentiators or activators of KCNQ1 channel, primary screen, cell-based, thallium flux, high-throughput. Potassium voltage-gated channel subfamily KQT member 1 (Homo sapiens), P51787. CHO-K1 KCNQ1, thallium flux FluxOR fluorescence; active compounds read high. B-score at 10 µM. actives 0.35% (n = 310,000). AID 2648, 2010;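 active means fluorescence ratio B-score, a plate-corrected score, at least three library SD, with initial intensity B-score within 5 SD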
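Assay system: CHO-K1 cells stably expressing KCNQ1. Medium: assay buffer for compound exposure, DMSO matched across wells. Timing: 37 °C overnight plating, 90-min dark dye load, 20-min compound pretreatment. Signal: kinetic FluxOR fluorescence, 10 s baseline plus 110 s post-stimulus.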
KCNQ1 block: inhibitors of human KCNQ1 channel, primary screen, cell-based, thallium flux, high-throughput. Potassium voltage-gated channel subfamily KQT member 1 (Homo sapiens), P51787. CHO-K1 KCNQ1, FluxOR thallium flux fluorescence; active compounds read high. B-score at 10 µM. actives 1.3% (n = 310,000). AID 2642, 2010;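 active means compounds whose thallium flux B-score, printed positive for inhibition, exceeds three library SD while starting fluorescence stays within three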;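 further: channel opened by potassium depolarization with thallium stimulus after 20 min compound exposure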
KCNK9 block conf: KCNK9 potassium channel inhibitors, confirmation, HEK293 cells, thallium flux, duplicate. AID 492992, 2010. FluxOR thallium flux fluorescence. shares compounds with KCNK9 inh. inhibition, % at 10 µM. actives 43% (n = 4,900);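 active means thallium signal inhibited by more than 5 SD of the compound-free buffer control wells, on both duplicate plates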;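 further: 0% = assay buffer control wells without compound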
Kir21 sel: mouse Kir2.1 channel inhibition, confirmation, selectivity assay for KCNK9 modulator project, cell-based, HEK293, thallium flux | AID 492993, 2010 | Kir2.1 cells, FluxOR thallium flux fluorescence | actives 4% (n = 4,900) | inhibition, % at 10 µM | shares compounds with KCNK9 inh;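 active means thallium signal drop more than 5 SD beyond the mean of the no-compound control wells, seen in both duplicate plates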;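 further: signal is fluorescence rise after thallium addition divided by baseline fluorescence; plate controls were assay buffer only for no effect and full block by chlorpromazine control for full effect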
Target sequence (P35561 whole entry, looked up): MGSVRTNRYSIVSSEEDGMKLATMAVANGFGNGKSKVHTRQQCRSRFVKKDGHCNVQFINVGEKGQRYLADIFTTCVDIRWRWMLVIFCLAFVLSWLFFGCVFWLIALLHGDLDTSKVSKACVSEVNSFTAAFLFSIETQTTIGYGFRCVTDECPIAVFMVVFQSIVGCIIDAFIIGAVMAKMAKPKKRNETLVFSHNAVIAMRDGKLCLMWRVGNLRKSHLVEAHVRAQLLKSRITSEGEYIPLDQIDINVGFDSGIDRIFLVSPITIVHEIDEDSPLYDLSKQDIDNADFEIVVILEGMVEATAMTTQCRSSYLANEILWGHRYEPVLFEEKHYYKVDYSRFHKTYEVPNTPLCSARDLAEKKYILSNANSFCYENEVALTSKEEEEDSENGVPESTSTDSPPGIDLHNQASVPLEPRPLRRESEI
HEK293 Tl ctr: thallium flux in non-induced HEK293 cells, confirmation, counter-screen for KCNK9 inhibitor project, cell-based, second counter screen, non-induced KCNK9-HEK293. shares compounds with KCNK9 inh. FluxOR thallium flux. inhibition, % at 10 µM. actives 40% (n = 4,900);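 active means thallium signal drop beyond 5 SD of the untreated control mean, on both duplicate plates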;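 further: plate controls were buffer only IC0 wells for no effect and SID17386958 at its maximal inhibitory level for full effect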
Starred values were filed as active, the others as inactive.

Results for COc1ccccc1-c1sc2cc3c(cc2c1C#Cc1cncn1C)OCO3 ?
KCNK3 block: inactive

How did NCCCCCc1nnc(SCC(=O)c2ccc(Cl)cc2)o1 do in these assays?
KCNK3 block: inactive; KCNK9 inh: inactive; hERG protect: -10; KCNQ1 pot: inactive; KCNQ1 block: inactive

Results for Cc1cc(C(=O)Nc2ccc(Cl)cc2)c(C)n1Cc1cccs1 ?
KCNK3 block: inactive; KCNK9 inh: inactive; hERG protect: -14; KCNQ1 pot: inactive; KCNQ1 block: inactive; KCNK9 block conf: inactive; Kir21 sel: inactive; HEK293 Tl ctr: inactive

How did CCOc1ccc(C(=O)N[C@H](C(=O)NNC(=O)c2cccs2)C(C)C)cc1 do in these assays?
KCNK3 block: inactive

Results for O=C(C1CC(c2cccc(Br)c2)=NO1)N1CCc2ccccc2C1 (stereo not given) ?
KCNK3 block: inactive; KCNK9 inh: inactive; hERG protect: -9; KCNQ1 pot: inactive; KCNQ1 block: inactive; KCNK9 block conf: inactive; Kir21 sel: inactive; HEK293 Tl ctr: inactive

Results for O=C(O)c1cc(S(=O)(=O)N2CCCCC2)ccc1N1CCOCC1 ?
KCNK3 block: inactive

Results for CCCCCCOC1(c2ccccc2)OC(=O)c2ccccc21 (stereo not given) ?
KCNK3 block: inactive; KCNK9 inh: -15*; hERG protect: -14; KCNQ1 pot: inactive; KCNQ1 block: inactive; KCNK9 block conf: 79%*; Kir21 sel: inactive; HEK293 Tl ctr: 50%*

What do the screens show for `Cc1ccc(NS(=O)(=O)c2cc(C(=O)N3CCc4ccccc4C3)ccc2Cl)cc1`?
KCNK3 block: inactive; KCNK9 inh: -12*; hERG protect: -4; KCNQ1 pot: inactive; KCNQ1 block: inactive; KCNK9 block conf: inactive; Kir21 sel: inactive; HEK293 Tl ctr: 26%*

How did CCN(CC(=O)Nc1ccc(OC)cc1)C(=O)c1ccc(N2C(=O)CCC2=O)cc1 do in these assays?
KCNK3 block: inactive

What do the screens show for `CC(c1ccccc1)n1c(SCC(=O)N2CC(=O)Nc3ccccc32)nc2ccccc2c1=O` (stereo not given)?
KCNK3 block: inactive; KCNK9 inh: -9*; hERG protect: -6; KCNQ1 pot: inactive; KCNQ1 block: inactive; KCNK9 block conf: 36%*; Kir21 sel: inactive; HEK293 Tl ctr: inactive

What do the screens show for `COc1ccc2nc(NC(=O)Nc3cccc4ccccc34)sc2c1`?
KCNK3 block: inactive; KCNK9 inh: inactive; hERG protect: -10; KCNQ1 pot: inactive; KCNQ1 block: inactive

How did CO/N=C/c1ccc(N2CCOCC2)c([N+](=O)[O-])c1 do in these assays?
KCNK3 block: inactive; KCNK9 inh: inactive; hERG protect: -14; KCNQ1 pot: inactive; KCNQ1 block: inactive

Results for CCN1CCN(C(=S)Nc2sc(C)c(-c3ccccc3)c2C(=O)OC)CC1 ?
KCNK3 block: inactive; KCNK9 inh: inactive; hERG protect: -6; KCNQ1 pot: inactive; KCNQ1 block: 6*; KCNK9 block conf: inactive; Kir21 sel: inactive; HEK293 Tl ctr: inactive

Results for Cc1ccc(SCC(=O)NCCSCc2ccccc2)cc1 ?
KCNK3 block: inactive; KCNK9 inh: inactive; hERG protect: -10; KCNQ1 pot: inactive; KCNQ1 block: inactive; KCNK9 block conf: inactive; Kir21 sel: inactive; HEK293 Tl ctr: inactive

Results for Cc1ccc(-c2csc3ncnc(SCc4ccc(C(=O)O)cc4)c23)cc1 ?
KCNK3 block: inactive; KCNK9 inh: inactive; hERG protect: 15*; KCNQ1 pot: 33*; KCNQ1 block: inactive; KCNK9 block conf: inactive; Kir21 sel: inactive; HEK293 Tl ctr: inactive

What do the screens show for `COc1ccc(-c2cc(C(F)(F)F)n3ncc(C(=O)NCc4ccco4)c3n2)cc1`?
KCNK3 block: inactive; KCNK9 inh: inactive; hERG protect: -6; KCNQ1 pot: inactive; KCNQ1 block: inactive

What do the screens show for `CCOC(=O)C1CCN(Cc2cc(=O)oc3cc(C)c(Cl)cc23)CC1`?
KCNK3 block: inactive; KCNK9 inh: inactive; hERG protect: -3; KCNQ1 pot: inactive; KCNQ1 block: inactive; KCNK9 block conf: inactive; Kir21 sel: inactive; HEK293 Tl ctr: inactive

What do the screens show for `O=C(Cn1cc(C(F)(F)F)ccc1=O)N1CCc2ccccc2C1`?
KCNK3 block: inactive

What do the screens show for `Cc1ccc2oc(C(=O)N(Cc3ccncc3)CC3CCCO3)c(C)c2c1` (stereo not given)?
KCNK3 block: inactive; KCNK9 inh: inactive; hERG protect: -12; KCNQ1 pot: inactive; KCNQ1 block: inactive

How did COc1ccc(C(CNC(=O)c2ccc(C)c(S(=O)(=O)N3CCOCC3)c2)N2CCCC2)cc1 (stereo not given) do in these assays?
KCNK3 block: inactive

How did CCc1ccc(NC(=O)CSc2nc3ccccc3nc2N2CCCCC2)cc1 do in these assays?
KCNK3 block: inactive; KCNK9 inh: inactive; hERG protect: -6; KCNQ1 pot: inactive; KCNQ1 block: inactive
